A selection: hits, their analogues and other compounds. The true share with any hit is near 2.6%.
SENP7 block: blocks the human protease SENP7. Q9BQF6. recombinant SENP7, Z-RLRGG-aminoluciferin luminescence, 40 min. inhibition, % at 5 µM. actives 1.5% (n = 330,000). AID 434973;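 active = inhibition above about 50% at the single test dose, limit read from the data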
SENP8 block-1: SENP8 (human) protease inhibition | actives 0.64% (n = 360,000) | inhibition, % at 20 µM | recombinant SENP8, Nedd8 substrate fluorescence | Q96LD8; in the data active = inhibition mostly above about 40%, no sharp cut-off; inactive = mostly below about 27%
Target sequence (Q96LD8 whole entry, looked up): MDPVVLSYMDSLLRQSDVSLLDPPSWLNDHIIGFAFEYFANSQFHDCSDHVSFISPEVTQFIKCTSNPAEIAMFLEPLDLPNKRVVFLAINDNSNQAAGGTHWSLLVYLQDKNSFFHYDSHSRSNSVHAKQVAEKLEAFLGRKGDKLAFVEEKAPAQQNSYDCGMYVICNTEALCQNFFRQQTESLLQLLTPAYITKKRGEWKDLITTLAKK
SENP8 block-2: SENP8 protease inhibition. inhibition, % at 10 µM. actives 1.2% (n = 330,000). Q96LD8. purified SENP8, Z-RLRGG-aminoluciferin cleavage, luminescence; in the data active = inhibition above about 50%
UCH37 DUB inh: blocks the human deubiquitinase UCH37. Q9Y5K5. purified proteasome/UCH37, Ub-AMC cleavage fluorescence. inhibition, % (concentration not given with the values). actives 0.33% (n = 330,000);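 active = mean inhibition over replicate wells above about 20%, limit read from the data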
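Material: Human UCH37 enzyme supplied as purified proteasome complex | Schedule: 30 min preincubation with enzyme, 25 min cleavage at room temperature | Detection: AMC fluorescence 355/460 nm | Measure: % inhibition of Ub-AMC cleavage fluorescence | Controls: Wells without proteasome as full block, compound-free enzyme plus substrate as uninhibited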
SENP1 inh: SENP1 (human) catalytic domain inhibition; Q9P0U3; recombinant SENP1 catalytic domain, CyPet-SUMO1-YPet FRET cleavage; inhibition, % at 10 µM; actives 0.21% (n = 360,000);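 active = inhibition at least 30% at 10 µM, raw YFP signal under a set limit, fluorescence ratio 0.5 to 1.5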
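Assay system: hSENP1 catalytic domain, recombinant. Amount: SENP1 enzyme, 20 pM final. Schedule: 50 min reaction, RT, dark. Technique: FRET, CFP and YFP emission. Control set: no-enzyme wells low, DMSO-plus-enzyme wells high control.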
SENP6 block: inhibitors of human SENP6 protease | Q9GZR1 | Recombinant SENP6 catalytic domain, aminoluciferin luminescence | inhibition, % at 10 µM | actives 1.8% (n = 330,000) | AID 2599;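 active = inhibition above about 50% at the single tested dose, limit read from the data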
Target sequence (Q9GZR1 628-1112 limits assumed): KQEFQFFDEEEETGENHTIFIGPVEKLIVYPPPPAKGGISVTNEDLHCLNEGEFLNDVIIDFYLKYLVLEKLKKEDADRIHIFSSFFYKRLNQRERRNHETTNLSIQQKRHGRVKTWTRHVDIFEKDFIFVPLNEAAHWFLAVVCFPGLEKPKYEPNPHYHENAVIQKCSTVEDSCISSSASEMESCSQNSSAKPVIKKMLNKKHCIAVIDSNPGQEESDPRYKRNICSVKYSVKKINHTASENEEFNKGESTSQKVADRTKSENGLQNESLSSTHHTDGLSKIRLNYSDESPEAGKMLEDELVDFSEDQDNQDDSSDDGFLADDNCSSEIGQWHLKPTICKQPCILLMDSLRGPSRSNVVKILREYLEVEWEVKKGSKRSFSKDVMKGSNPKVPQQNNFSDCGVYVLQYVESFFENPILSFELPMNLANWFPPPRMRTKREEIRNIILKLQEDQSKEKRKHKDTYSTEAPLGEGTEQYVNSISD
SENP8 confirm: human SENP8 inhibition, confirmed. shares compounds with SENP7 block. AID 488912. actives 40% (n = 6,200). Recombinant SENP8, Z-RLRGG-aminoluciferin luminescence, 60 min. inhibition, % at 12.5 µM;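 active = mean inhibition across replicates above about 50%, limit read from the data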
SENP6 conf: confirmation of human SENP6 protease inhibitors | inhibition, % at 12.5 µM | actives 58% (n = 6,200) | shares compounds with SENP7 block | AID 488915 | recombinant SENP6, Z-RLRGG-aminoluciferin luminescence
SENP7 confirm: human SENP7 inhibition, confirmed; shares compounds with SENP7 block; recombinant SENP7, Z-RLRGG-aminoluciferin luminescence, 40 min; inhibition, % at 12.5 µM; actives 69% (n = 6,200); AID 488917
Casp3 select: selectivity test for SENP inhibitors: human caspase-3 inhibition. actives 60% (n = 6,200). purified caspase-3, Z-DEVD-aminoluciferin luminescence, 60 min. shares compounds with SENP7 block. inhibition, % at 12.5 µM. AID 488918;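 active = mean inhibition above about 50%, limit read from the data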
Luc interf: luminescence interference (SENP counter-screen) | shares compounds with SENP7 block | Pre-incubated SENP8/Z-RLRGG-aminoluciferin, luciferase luminescence interference | inhibition, % at 12.5 µM | AID 488919 | actives 39% (n = 6,200);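 active = mean inhibition above about 50% when retested at one dose, limit read from the data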
Of the large screens only hits and unclear results are named; the others gave an inactive call (follow-up assays come after a bar, where shown).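 The calls were made as follows, unless noted: active = mean inhibition above about 50% in the one-dose retest (limit read from the data); inactive = the rest.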

c1ccc(-c2ccc(-n3ccnc3)cc2)cc1	SENP6 block 53.3 | SENP8 confirm inactive | SENP6 conf inactive | SENP7 confirm 72.3 | Casp3 select 56.4 | Luc interf 63.0
O=C(O)c1ccc(C=NNC(=O)c2ccc(Br)cc2)cc1	none (no result: SENP7 block, SENP8 block-1, SENP8 block-2, SENP1 inh, SENP6 block)
O=C(O)c1cccc(COc2ccc3c(c2)CCC3)c1	SENP7 block 99, SENP8 block-2 97, SENP6 block 97 | SENP8 confirm inactive | SENP6 conf 101 | SENP7 confirm 104 | Casp3 select 99 | Luc interf 100
Cc1ccnc(NC(=O)/C=C/c2cccs2)c1	SENP7 block 67, SENP8 block-2 57, SENP6 block 86 | SENP8 confirm 71 | SENP6 conf 71 | SENP7 confirm 91 | Casp3 select 83 | Luc interf inactive
CCOC(=O)NN=Cc1ccc(N2CCOCC2)s1	none (no result: SENP7 block, SENP8 block-1, SENP8 block-2, SENP1 inh, SENP6 block)
c1ccc(Nc2nc3ccccc3o2)cc1	SENP7 block 96.8, SENP8 block-2 89.8, SENP6 block 96.7 | SENP8 confirm inactive | SENP6 conf 96.8 | SENP7 confirm inactive | Casp3 select 92.6 | Luc interf 94.3
Cc1ccc(OCc2nc(-c3ccccn3)no2)c(Br)c1	SENP7 block 96.2, SENP8 block-2 90.0, SENP6 block 81.9 | SENP8 confirm inactive | SENP6 conf 96.0 | SENP7 confirm 101.9 | Casp3 select 91.2 | Luc interf 93.0
COc1ccc2[nH]cc(C=NNS(=O)(=O)c3ccc(C)cc3)c2c1	none (no result: SENP7 block, SENP8 block-1, SENP8 block-2, SENP1 inh, SENP6 block)
O=C(O)c1ccc(-c2nnc(-c3cccc(Br)c3)o2)cc1	SENP6 block 93 | SENP8 confirm 89 | SENP6 conf 90 | SENP7 confirm 93 | Casp3 select 98 | Luc interf inactive
Cc1snc(S(=O)(=O)C(C#N)=NNc2ccc(C(F)(F)F)cc2)c1C#N	none (no result: SENP7 block, SENP8 block-1, SENP8 block-2, SENP1 inh, SENP6 block)
COc1ccc(-c2[nH]ncc2C=NNC(=O)c2ccc(Br)cc2)c(OC)c1	none (no result: SENP7 block, SENP8 block-1, SENP8 block-2, SENP1 inh, SENP6 block)
CCCN1C(=O)/C(=C\C=C2/C=CN(CC)c3ccccc32)SC1=S	SENP8 block-1 55
COC(=O)c1ccccc1Sc1c(C=NOC(=O)c2ccccc2)c(C(F)(F)F)nn1C	none (no result: SENP7 block, SENP8 block-1, SENP8 block-2, SENP1 inh, SENP6 block)
O=C(O)COc1ccccc1C=NNC(=O)Cc1ccccc1	none (no result: SENP7 block, SENP8 block-1, SENP8 block-2, SENP1 inh, SENP6 block)
Cc1nc2ccc(NS(=O)(=O)c3ccc(F)cc3)cc2s1	none
COc1ccsc1NC(=O)OCc1ccc(Cl)cc1	SENP6 block 50 | SENP8 confirm 58 | SENP6 conf 56 | SENP7 confirm 84 | Casp3 select 55 | Luc interf 62
Cc1ccc(C(=O)Nc2ccc3nccnc3c2)cc1	SENP7 block 73.0, SENP8 block-2 51.2, SENP6 block 67.4 | SENP8 confirm 56.3 | SENP6 conf 54.9 | SENP7 confirm 87.2 | Casp3 select 82.8 | Luc interf inactive
O=C(NNc1nc2ccccc2o1)c1ccccc1	SENP8 block-2 53.4, SENP6 block 63.8 | SENP8 confirm inactive | SENP6 conf 69.4 | SENP7 confirm inactive | Casp3 select 71.1 | Luc interf inactive
Fc1ccccc1Nc1nc2ccccc2o1	SENP7 block 96.6, SENP8 block-2 93.7, SENP6 block 98.9 (no result: UCH37 DUB inh) | SENP8 confirm 96.6 | SENP6 conf 98.5 | SENP7 confirm 101.9 | Casp3 select 97.2 | Luc interf 96.2
O=C(O)CCC(=O)N1CCc2cc(S(=O)(=O)NC3CCCc4ccccc43)ccc21 (centres undefined)	none
O=C(Nc1cccnc1)c1cc(-c2ccc(Br)cc2)on1	SENP7 block 83.9 | SENP8 confirm inactive | SENP6 conf inactive | SENP7 confirm inactive | Casp3 select inactive | Luc interf inactive
Cc1nc(NC(=O)c2ccccc2)sc1-c1csc(Nc2ccc(F)cc2)n1	none (no result: SENP8 block-1, UCH37 DUB inh, SENP1 inh)
Oc1ccccc1C1Nc2cccc3cccc(c23)N1	none (no result: UCH37 DUB inh)
N#C/C(=C(/O)c1ccc([N+](=O)[O-])s1)c1nc2ccccc2[nH]1	SENP7 block 52 | SENP8 confirm inactive | SENP6 conf inactive | SENP7 confirm inactive | Casp3 select inactive | Luc interf inactive
O=C1N[C@@H](Cc2ccccc2)COC(=O)[C@@H](Cc2ccc(F)cc2)CC/C=C/C[C@@H]1CC(=O)N(CCO)Cc1ccccc1	none
CCN(CC)Cc1c(C(=O)NN=Cc2cccs2)nnn1-c1nonc1N	none (no result: SENP7 block, SENP8 block-1, SENP8 block-2, SENP1 inh, SENP6 block)
COc1cccc(C(=O)Nc2ccc3nc4n(c(=O)c3c2)CCCC4)c1	SENP6 block 53 | SENP8 confirm inactive | SENP6 conf inactive | SENP7 confirm 71 | Casp3 select 73 | Luc interf inactive
CC1(C)C2CC=C(C=NNC(=O)c3ccccc3Br)C1C2 (centres undefined)	none (no result: SENP7 block, SENP8 block-1, SENP8 block-2, SENP1 inh, SENP6 block)
CCCC(=O)Nc1cccc(-c2nc3cc(C)c(C)cc3o2)c1	SENP7 block 91 | SENP8 confirm inactive | SENP6 conf inactive | SENP7 confirm inactive | Casp3 select inactive | Luc interf 54
c1ccc(C2=NNC(c3ccccn3)=NN2)nc1	SENP8 block-2 74, SENP6 block 78 | SENP8 confirm inactive | SENP6 conf 89 | SENP7 confirm 100 | Casp3 select 96 | Luc interf 75
Cc1ccc(O)c(C=NNC(=O)CN2CCCC2)c1	none (no result: SENP7 block, SENP8 block-1, SENP8 block-2, SENP1 inh, SENP6 block)
O=C(CSc1cn(Cc2ccccc2)c2ccccc12)N1CCOCC1	none
Cc1cccc(C(=O)Oc2ccc(C=NNC(=O)c3ccc(O)cc3)cc2)c1	none (no result: SENP7 block, SENP8 block-1, SENP8 block-2, SENP1 inh, SENP6 block)
O=C(NN=Cc1ccncc1)c1ccccc1[N+](=O)[O-]	none (no result: SENP7 block, SENP8 block-1, SENP8 block-2, SENP1 inh, SENP6 block)
CCn1c(O)c(N=Nc2ccc(Cl)c(C(=O)O)c2)c2ccccc21	UCH37 DUB inh 20
Cc1ccc(S(=O)(=O)NN=C2CCCCC2C2CCCCC2)cc1[N+](=O)[O-] (centres undefined)	none (no result: SENP7 block, SENP8 block-1, SENP8 block-2, SENP1 inh, SENP6 block)
c1ccc2c(C3=NNC(=NC4CCCCC4)SC3)c[nH]c2c1	none
CC(=NNC(=O)c1cccc2ccccc12)c1ccccn1	none (no result: SENP7 block, SENP8 block-1, SENP8 block-2, SENP1 inh, SENP6 block)

Screening results (PubChem BioAssay)
